Test results taken from ChEMBL document CHEMBL5038657, “Discovery of Novel Inhibitors of Uridine Diphosphate-N-Acetylenolpyruvylglucosamine Reductase (MurB) from Pseudomonas aeruginosa, an Opportunistic Infectious Agent Causing Death in Cystic Fibrosis Patients” (J Med Chem, 2022).

What was measured:
Pseudomonas aeruginosa [1] = test: Binding affinity to Pseudomonas aeruginosa MurB assessed as change in melting temperature at 1 mM by differential scanning fluorimetry
Summary of the method: (§1)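 Recombinant Pa MurB (E. coli BL21(DE3)-expressed, SUMO tag cleaved; MurB–FAD complex) at 10 μM in 25 mM Tris–HCl pH 8.0, 150 mM NaCl, 5X SyproOrange with ligand in DMSO-d6. Ramped 25–95 °C in 0.5 °C steps of 30 s. ΔTm taken against DMSO-d6 reference, with NADP+ as positive control. Ligand at 5.0 mM run once (n = 1); at 1.0 mM run in triplicate (n = 3).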

Pseudomonas aeruginosa [2] = test: Binding affinity to Pseudomonas aeruginosa MurB assessed as change in melting temperature at 5 mM by differential scanning fluorimetry; summary of the method: as §1
[3] = Binding affinity to Pseudomonas aeruginosa MurB assessed as dissociation constant at 3 mM by isothermal titration calorimetry

`O=C(O)c1cnn(-c2cccs2)c1C(F)(F)F` showed a ΔTm (Pseudomonas aeruginosa [1]) of 0.3 °C.

With `Cc1cccc(-n2ncc(C(=O)O)c2C(F)(F)F)c1C` the ΔTm (Pseudomonas aeruginosa [1]) was 2 °C.

`Cc1c(C(=O)O)cc(CCO)n1-c1ccccc1` showed a ΔTm (Pseudomonas aeruginosa [1]) of 2 °C.

`O=C1Nc2ccccc2C1=O` gave a ΔTm (Pseudomonas aeruginosa [1]) of 1 °C and a ΔTm (Pseudomonas aeruginosa [2]) of 3.5 °C.

Work on `NCc1ccc2[nH]ccc2c1` yielded a ΔTm (Pseudomonas aeruginosa [1]) of 0.2 °C and a ΔTm (Pseudomonas aeruginosa [2]) of 1 °C.

`O=C(O)c1cnn(-c2ccc(Cl)c(Cl)c2)c1C(F)(F)F` gave a ΔTm (Pseudomonas aeruginosa [1]) of 2.3 °C and a Kd [3] of 26.1 µM.

With `Cc1ccccc1-n1ncc(C(=O)O)c1C(F)(F)F` the ΔTm (Pseudomonas aeruginosa [1]) was 2 °C.

In the case of `Cc1nc(C(=O)O)c(C)n1-c1ccccc1`, the ΔTm (Pseudomonas aeruginosa [1]) is reported as 0.7 °C.

For `Cc1cc(Cl)c(Cl)cc1-n1c(C)cc(C(=O)O)c1C(F)(F)F`, the ΔTm (Pseudomonas aeruginosa [1]) was 4.7 °C.

Work on `N#CCc1nc2ccccc2s1` yielded a ΔTm (Pseudomonas aeruginosa [1]) of 0 °C and a ΔTm (Pseudomonas aeruginosa [2]) of 1 °C.

For `NC(=O)c1ccc[n+]([C@@H]2O[C@H](COP(=O)(O)OP(=O)(O)OC[C@H]3O[C@@H](n4cnc5c(N)ncnc54)[C@H](OP(=O)(O)O)[C@@H]3O)[C@@H](O)[C@H]2O)c1`, the ΔTm (Pseudomonas aeruginosa [1]) was 3.5 °C.

Work on `Cc1cc(C(=O)O)c(C)n1-c1ccccc1` yielded a ΔTm (Pseudomonas aeruginosa [1]) of 2 °C and a Kd [3] of 110 µM.

In the case of `O=C(O)c1cnn(-c2ccncc2)c1C(F)(F)F`, the ΔTm (Pseudomonas aeruginosa [1]) is reported as 0 °C.

In the case of `Cc1c(-n2ncc(C(=O)O)c2C(F)(F)F)ccc(Cl)c1Cl`, the ΔTm (Pseudomonas aeruginosa [1]) is reported as 3.7 °C and the Kd [3] is reported as 11.3 µM.

Compound `Cc1ccc(-n2ncc(C(=O)O)c2C(F)(F)F)c(C)c1` has a ΔTm (Pseudomonas aeruginosa [1]) of 2.3 °C.

In the case of `O=C(O)c1cnn(-c2ccccc2F)c1C(F)(F)F`, the ΔTm (Pseudomonas aeruginosa [1]) is reported as 1 °C.

`NC(=O)c1cnn(-c2ccccc2)c1C(F)(F)F` showed a ΔTm (Pseudomonas aeruginosa [1]) of 0 °C.

`Cc1c(C(=O)O)nnn1-c1ccccc1` gave a ΔTm (Pseudomonas aeruginosa [1]) of 0.5 °C.

`Cc1ccccc1-n1c(C)cc(C(=O)O)c1C` showed a ΔTm (Pseudomonas aeruginosa [1]) of 2 °C.

With `O=C(O)c1cnn(-c2ccccc2C(F)(F)F)c1C(F)(F)F` the ΔTm (Pseudomonas aeruginosa [1]) was 1 °C.

For `O=C(O)c1cnn(-c2ccccc2Cl)c1C(F)(F)F`, the ΔTm (Pseudomonas aeruginosa [1]) was 1.5 °C and the Kd [3] was 148 µM.

`Cc1cc(Cl)c(Cl)cc1-n1ncc(C(=O)NS(=O)(=O)c2ccccc2)c1C(F)(F)F` gave a ΔTm (Pseudomonas aeruginosa [1]) of 2.7 °C and a Kd [3] of 12 µM.

In the case of `Cc1c(C(=O)O)cnn1-c1ccccc1`, the ΔTm (Pseudomonas aeruginosa [1]) is reported as 0.5 °C and the ΔTm (Pseudomonas aeruginosa [2]) is reported as 1.5 °C.

Work on `Cc1cc(C(=O)O)c(C)n1Cc1cccs1` yielded a ΔTm (Pseudomonas aeruginosa [1]) of 1.5 °C and a ΔTm (Pseudomonas aeruginosa [2]) of 2 °C.

In the case of `O=C(O)Cc1ccccc1`, the ΔTm (Pseudomonas aeruginosa [1]) is reported as 0 °C and the ΔTm (Pseudomonas aeruginosa [2]) is reported as 1 °C.

For `NC(=O)c1cccc(-n2ncc(C(=O)O)c2C(F)(F)F)c1`, the ΔTm (Pseudomonas aeruginosa [1]) was 0.5 °C.

`Cc1ccccc1-n1c(C)cc(C(=O)O)c1C(F)(F)F` showed a ΔTm (Pseudomonas aeruginosa [1]) of 2.5 °C.

In the case of `Cc1cc(Cl)c(Cl)cc1-n1ncc(C(=O)O)c1C(F)(F)F`, the ΔTm (Pseudomonas aeruginosa [1]) is reported as 5 °C.

In the case of `Cc1c(-n2c(C)cc(C(=O)O)c2C(F)(F)F)ccc(Cl)c1Cl`, the ΔTm (Pseudomonas aeruginosa [1]) is reported as 2.7 °C and the Kd [3] is reported as 11.4 µM.

Work on `Cc1c(-n2c(C)cc(C(=O)O)c2C)ccc(Cl)c1Cl` yielded a ΔTm (Pseudomonas aeruginosa [1]) of 4 °C.

In the case of `NC(=O)C1=CN([C@@H]2O[C@H](COP(=O)(O)OP(=O)(O)OC[C@H]3O[C@@H](n4cnc5c(N)ncnc54)[C@H](OP(=O)(O)O)[C@@H]3O)[C@@H](O)[C@H]2O)C=CC1`, the ΔTm (Pseudomonas aeruginosa [1]) is reported as 3 °C.

In the case of `NCc1ccc2sccc2c1`, the ΔTm (Pseudomonas aeruginosa [1]) is reported as 0 °C and the ΔTm (Pseudomonas aeruginosa [2]) is reported as 1 °C.

Compound `O=C(O)c1cnn(-c2ccc(C(F)(F)F)cc2)c1C(F)(F)F` has a ΔTm (Pseudomonas aeruginosa [1]) of 1 °C.

Work on `CS(=O)(=O)NC(=O)c1cnn(-c2ccccc2)c1C(F)(F)F` yielded a ΔTm (Pseudomonas aeruginosa [1]) of 0.5 °C.

`Cc1c(C(=O)NS(=O)(=O)Cc2ccccc2)cnn1-c1ccccc1` gave a ΔTm (Pseudomonas aeruginosa [1]) of 0 °C.

For `Cc1cccc(C)c1-n1ncc(C(=O)O)c1C(F)(F)F`, the ΔTm (Pseudomonas aeruginosa [1]) was 2.5 °C.

For `Cc1cc(C(=O)O)c(C)n1-c1ccc(Cl)cc1`, the ΔTm (Pseudomonas aeruginosa [1]) was 1.5 °C.

In the case of `Cc1cc(C(=O)O)c(C(F)(F)F)n1-c1ccccc1`, the ΔTm (Pseudomonas aeruginosa [1]) is reported as 2 °C and the Kd [3] is reported as 112 µM.

Work on `Cc1cccc(C)c1-n1ncc(C(=O)NS(=O)(=O)c2cccc(Br)c2)c1C(F)(F)F` yielded a ΔTm (Pseudomonas aeruginosa [1]) of 1.3 °C.

Work on `O=C(O)c1cnn(-c2c(Cl)cccc2Cl)c1C(F)(F)F` yielded a ΔTm (Pseudomonas aeruginosa [1]) of 2.5 °C.

`O=C(O)c1cnn(-c2ccccc2)c1O` showed a ΔTm (Pseudomonas aeruginosa [1]) of 0.7 °C.

Compound `O=C(O)c1cnn(Cc2cccs2)c1C(F)(F)F` has a ΔTm (Pseudomonas aeruginosa [1]) of 1 °C.

Compound `Cc1cc(C(=O)O)c(C)n1-c1ccc(Cl)c(Cl)c1` has a ΔTm (Pseudomonas aeruginosa [1]) of 2.3 °C.

In the case of `Cc1cc(C(=O)O)n[nH]1`, the ΔTm (Pseudomonas aeruginosa [1]) is reported as 0 °C and the ΔTm (Pseudomonas aeruginosa [2]) is reported as 1 °C.

For `CN1C(=O)C(=O)c2ccccc21`, the ΔTm (Pseudomonas aeruginosa [1]) was 1 °C and the ΔTm (Pseudomonas aeruginosa [2]) was 4 °C.

With `Cc1ccc(C)c(-n2ncc(C(=O)O)c2C(F)(F)F)c1` the ΔTm (Pseudomonas aeruginosa [1]) was 2 °C and the Kd [3] was 138 µM.

Compound `O=C(O)c1cnn(Cc2ccccc2)c1C(F)(F)F` has a ΔTm (Pseudomonas aeruginosa [1]) of 1 °C.

`Cc1cccc(C)c1-n1ncc(C(=O)NS(=O)(=O)c2ccccc2)c1C(F)(F)F` gave a ΔTm (Pseudomonas aeruginosa [1]) of 3 °C.

For `O=C(O)CCc1cccc(Cl)c1`, the ΔTm (Pseudomonas aeruginosa [1]) was 0.5 °C and the ΔTm (Pseudomonas aeruginosa [2]) was 1 °C.

Compound `O=C(O)c1cnn(-c2ccccc2)c1CO` has a ΔTm (Pseudomonas aeruginosa [1]) of 0.2 °C.

In the case of `O=C(O)c1cnn(-c2cccnc2)c1C(F)(F)F`, the ΔTm (Pseudomonas aeruginosa [1]) is reported as 0.3 °C.

Compound `Cc1cc(CC(=O)O)on1` has a ΔTm (Pseudomonas aeruginosa [1]) of 0 °C and a ΔTm (Pseudomonas aeruginosa [2]) of 1 °C.

For `Cc1cccc(C)c1-n1c(C)cc(C(=O)O)c1C`, the ΔTm (Pseudomonas aeruginosa [1]) was 3 °C.

With `Cc1cc(Cl)c(Cl)cc1-n1c(C)cc(C(=O)O)c1C` the ΔTm (Pseudomonas aeruginosa [1]) was 3.5 °C and the Kd [3] was 24.1 µM.

Work on `Cc1c(C(=O)NCc2ccccc2)cnn1-c1ccccc1` yielded a ΔTm (Pseudomonas aeruginosa [1]) of 0 °C.

Compound `CCOC(=O)c1cnn(-c2ccccc2Cl)c1C(F)(F)F` has a ΔTm (Pseudomonas aeruginosa [1]) of 0 °C.

Work on `O=C(O)Cc1ccc(Cl)c(Cl)c1` yielded a ΔTm (Pseudomonas aeruginosa [1]) of 1 °C and a ΔTm (Pseudomonas aeruginosa [2]) of 1.5 °C.

`O=C(O)c1cnn(-c2ccccc2)c1C(F)(F)F` gave a ΔTm (Pseudomonas aeruginosa [1]) of 1 °C.

For `Nc1c(C(=O)O)cnn1-c1ccccc1`, the ΔTm (Pseudomonas aeruginosa [1]) was 0 °C.

`O=C(O)c1ccc(Cl)c(Cl)c1` gave a ΔTm (Pseudomonas aeruginosa [1]) of 0.5 °C and a ΔTm (Pseudomonas aeruginosa [2]) of 1 °C.

In the case of `Cc1cc(C(=O)O)c(C)n1-c1cccc(Cl)c1`, the ΔTm (Pseudomonas aeruginosa [1]) is reported as 1.5 °C.

In the case of `Cc1cc([N+](=O)[O-])ccc1-n1ncc(C(=O)O)c1C(F)(F)F`, the ΔTm (Pseudomonas aeruginosa [1]) is reported as 1.7 °C.

Compound `O=C(O)COc1ccc(Cl)c(Cl)c1` has a ΔTm (Pseudomonas aeruginosa [1]) of 1 °C and a ΔTm (Pseudomonas aeruginosa [2]) of 1.5 °C.

For `O=C(NS(=O)(=O)c1ccccc1)c1cnn(-c2ccccc2)c1C(F)(F)F`, the ΔTm (Pseudomonas aeruginosa [1]) was 1 °C.

With `O=C(O)c1cnn(-c2ccccc2Br)c1C(F)(F)F` the ΔTm (Pseudomonas aeruginosa [1]) was 2 °C.
